Measured values from ChEMBL document CHEMBL1649314, “Experimental murine scedosporiosis: histopathology and azole treatment” (2010).
In brackets after ≈: the same amount, converted by molar mass. Activity calls are given as the source filed them. No cut-off for these calls is given here.

Legend:
Scedosporium boydii [1] = assay: Antifungal activity against Scedosporium boydii FMR 8627 infected in immunosuppressed OF1 mouse assessed as reduction in kidney fungal burden at 40 mg/kg, po BID administered 24 hrs postinfection for 10 days measured after 20 days; format: functional, organism-based; set-up: dose 40 mg/kg
Scedosporium apiospermum [2] = assay: Antifungal activity against Scedosporium apiospermum CBS 117407 infected in immunosuppressed OF1 mouse assessed as reduction in kidney fungal burden at 20 mg/kg, po BID administered 24 hrs postinfection for 10 days measured after 20 days; format: functional, organism-based; set-up: dose 20 mg/kg
Scedosporium apiospermum [3] = assay: Antifungal activity against Scedosporium apiospermum CBS 117407 infected in immunosuppressed OF1 mouse assessed as prolonged survival of mouse at 40 mg/kg, po BID administered 24 hrs postinfection for 10 days measured after 20 days; format: functional, organism-based; set-up: dose 40 mg/kg
Scedosporium apiospermum [4] = assay: Antifungal activity against Scedosporium apiospermum IHEM 14464 infected in immunosuppressed OF1 mouse assessed as prolonged survival of mouse at 40 mg/kg, po BID administered 24 hrs postinfection for 10 days measured after 20 days; format: functional, organism-based; set-up: dose 40 mg/kg
Scedosporium boydii [5] = assay: Antifungal activity against Scedosporium boydii FMR 6694 by broth dilution method; format: functional
Scedosporium boydii [6] = assay: Antifungal activity against Scedosporium boydii FMR 8627 by broth dilution method; format: functional
Scedosporium aurantiacum [7] = assay: Antifungal activity against Scedosporium aurantiacum IHEM 15458 infected in immunosuppressed OF1 mouse assessed as reduction in kidney fungal burden at 20 mg/kg, po BID administered 24 hrs postinfection for 10 days measured after 20 days; format: functional, organism-based; set-up: dose 20 mg/kg
Scedosporium boydii [8] = assay: Antifungal activity against Scedosporium boydii FMR 8627 infected in immunosuppressed OF1 mouse assessed as prolonged survival of mouse at 20 mg/kg, po BID administered 24 hrs postinfection for 10 days measured after 20 days; format: functional, organism-based; set-up: dose 20 mg/kg
Procedure, shortened: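 Male OF1 mice were immunosuppressed 1 day before infection with cyclophosphamide 200 mg/kg i.p. plus 5-fluorouracil 150 mg/kg i.v. They were infected i.v. via a lateral tail vein with 1 × 10^4 CFU/mouse in 0.2 ml saline. Oral dosing was 10 or 20 mg/kg twice daily, or 20 or 40 mg/kg once daily (those mice and controls drank grapefruit juice from day −3). Dosing ran 24 h post-challenge for 10 days; 10 mice/group; observed daily to day 20; Kaplan-Meier with log rank test.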

Scedosporium aurantiacum [9] = assay: Antifungal activity against Scedosporium aurantiacum IHEM 15458 infected in immunosuppressed OF1 mouse assessed as reduction in brain fungal burden at 20 mg/kg, po BID administered 24 hrs postinfection for 10 days measured after 20 days; format: functional, organism-based; set-up: dose 20 mg/kg
Scedosporium boydii [10] = assay: Antifungal activity against Scedosporium boydii FMR 8627 infected in immunosuppressed OF1 mouse assessed as prolonged survival of mouse at 40 mg/kg, po BID administered 24 hrs postinfection for 10 days measured after 20 days; format: functional, organism-based; set-up: dose 40 mg/kg
Scedosporium apiospermum [11] = assay: Antifungal activity against Scedosporium apiospermum CBS 117407 infected in immunosuppressed OF1 mouse assessed as reduction in brain fungal burden at 20 mg/kg, po BID administered 24 hrs postinfection for 10 days measured after 20 days; format: functional, organism-based; set-up: dose 20 mg/kg
Scedosporium apiospermum [12] = assay: Antifungal activity against Scedosporium apiospermum CBS 117407 infected in immunosuppressed OF1 mouse assessed as prolonged survival of mouse at 20 mg/kg, po BID administered 24 hrs postinfection for 10 days measured after 20 days; format: functional, organism-based; set-up: dose 20 mg/kg
Procedure, shortened: (§1)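 Male OF1 mice, groups of 10, immunosuppressed 1 day before infection with cyclophosphamide 200 mg/kg i.p. plus 5-fluorouracil 150 mg/kg i.v. Infected i.v. via tail vein with 1 × 10^4 CFU in 0.2 ml saline. Oral treatment began 24 h post-challenge for 10 days. Mice checked daily for 20 days. Survival by Kaplan-Meier, compared by log rank test.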

Scedosporium aurantiacum [13] = assay: Antifungal activity against Scedosporium aurantiacum CBS 116910 infected in immunosuppressed OF1 mouse assessed as reduction in brain fungal burden at 20 mg/kg, po BID administered 24 hrs postinfection for 10 days measured after 20 days; format: functional, organism-based; set-up: dose 20 mg/kg
Scedosporium aurantiacum [14] = assay: Antifungal activity against Scedosporium aurantiacum CBS 116910 infected in immunosuppressed OF1 mouse assessed as reduction in kidney fungal burden at 40 mg/kg, po BID administered 24 hrs postinfection for 10 days measured after 20 days; format: functional, organism-based; set-up: dose 40 mg/kg
[15] = Antifungal activity against Scedosporium aurantiacum IHEM 15458 infected in immunosuppressed OF1 mouse assessed as prolonged survival of mouse at 20 mg/kg, po BID administered 24 hrs postinfection for 10 days measured after 20 days; format: functional, organism-based; set-up: dose 20 mg/kg; procedure, shortened: as §1
Scedosporium apiospermum [16] = assay: Antifungal activity against Scedosporium apiospermum IHEM 14464 by broth dilution method; format: functional
[17] = Antifungal activity against Scedosporium aurantiacum IHEM 15458 infected in immunosuppressed OF1 mouse assessed as prolonged survival of mouse at 40 mg/kg, po BID administered 24 hrs postinfection for 10 days measured after 20 days; format: functional, organism-based; set-up: dose 40 mg/kg
Scedosporium aurantiacum [18] = assay: Antifungal activity against Scedosporium aurantiacum CBS 116910 infected in immunosuppressed OF1 mouse assessed as reduction in kidney fungal burden at 20 mg/kg, po BID administered 24 hrs postinfection for 10 days measured after 20 days; format: functional, organism-based; set-up: dose 20 mg/kg
Scedosporium boydii [19] = assay: Antifungal activity against Scedosporium boydii FMR 8627 infected in immunosuppressed OF1 mouse assessed as reduction in brain fungal burden at 20 mg/kg, po BID administered 24 hrs postinfection for 10 days measured after 20 days; format: functional, organism-based; set-up: dose 20 mg/kg
Scedosporium apiospermum [20] = assay: Antifungal activity against Scedosporium apiospermum IHEM 14464 infected in immunosuppressed OF1 mouse assessed as prolonged survival of mouse at 20 mg/kg, po BID administered 24 hrs postinfection for 10 days measured after 20 days; format: functional, organism-based; set-up: dose 20 mg/kg; procedure, shortened: as §1
[21] = Antifungal activity against Scedosporium aurantiacum IHEM 15458 by broth dilution method; format: functional
Scedosporium apiospermum [22] = assay: Antifungal activity against Scedosporium apiospermum IHEM 14464 infected in immunosuppressed OF1 mouse assessed as reduction in brain fungal burden at 20 mg/kg, po BID administered 24 hrs postinfection for 10 days measured after 20 days; format: functional, organism-based; set-up: dose 20 mg/kg
Scedosporium boydii [23] = assay: Antifungal activity against Scedosporium boydii FMR 6694 infected in immunosuppressed OF1 mouse assessed as reduction in brain fungal burden at 20 mg/kg, po BID administered 24 hrs postinfection for 10 days measured after 20 days; format: functional, organism-based; set-up: dose 20 mg/kg
Scedosporium apiospermum [24] = assay: Antifungal activity against Scedosporium apiospermum CBS 117407 infected in immunosuppressed OF1 mouse assessed as reduction in kidney fungal burden at 40 mg/kg, po BID administered 24 hrs postinfection for 10 days measured after 20 days; format: functional, organism-based; set-up: dose 40 mg/kg
Scedosporium apiospermum [25] = assay: Antifungal activity against Scedosporium apiospermum IHEM 14464 infected in immunosuppressed OF1 mouse assessed as reduction in kidney fungal burden at 40 mg/kg, po BID administered 24 hrs postinfection for 10 days measured after 20 days; format: functional, organism-based; set-up: dose 40 mg/kg
Scedosporium aurantiacum [26] = assay: Antifungal activity against Scedosporium aurantiacum IHEM 15458 infected in immunosuppressed OF1 mouse assessed as reduction in kidney fungal burden at 40 mg/kg, po BID administered 24 hrs postinfection for 10 days measured after 20 days; format: functional, organism-based; set-up: dose 40 mg/kg
[27] = Antifungal activity against Scedosporium aurantiacum CBS 116910 infected in immunosuppressed OF1 mouse assessed as prolonged survival of mouse at 20 mg/kg, po BID administered 24 hrs postinfection for 10 days measured after 20 days; format: functional, organism-based; set-up: dose 20 mg/kg; procedure, shortened: as §1
[28] = Antifungal activity against Scedosporium aurantiacum CBS 116910 by broth dilution method; format: functional
Scedosporium boydii [29] = assay: Antifungal activity against Scedosporium boydii FMR 6694 infected in immunosuppressed OF1 mouse assessed as reduction in kidney fungal burden at 40 mg/kg, po BID administered 24 hrs postinfection for 10 days measured after 20 days; format: functional, organism-based; set-up: dose 40 mg/kg
Scedosporium boydii [30] = assay: Antifungal activity against Scedosporium boydii FMR 6694 infected in immunosuppressed OF1 mouse assessed as prolonged survival of mouse at 20 mg/kg, po BID administered 24 hrs postinfection for 10 days measured after 20 days; format: functional, organism-based; set-up: dose 20 mg/kg; procedure, shortened: as §1
Scedosporium apiospermum [31] = assay: Antifungal activity against Scedosporium apiospermum IHEM 14464 infected in immunosuppressed OF1 mouse assessed as reduction in kidney fungal burden at 20 mg/kg, po BID administered 24 hrs postinfection for 10 days measured after 20 days; format: functional, organism-based; set-up: dose 20 mg/kg
Scedosporium apiospermum [32] = assay: Antifungal activity against Scedosporium apiospermum CBS 117407 by broth dilution method; format: functional
Scedosporium boydii [33] = assay: Antifungal activity against Scedosporium boydii FMR 8627 infected in immunosuppressed OF1 mouse assessed as reduction in kidney fungal burden at 20 mg/kg, po BID administered 24 hrs postinfection for 10 days measured after 20 days; format: functional, organism-based; set-up: dose 20 mg/kg
[34] = Antifungal activity against Scedosporium aurantiacum CBS 116910 infected in immunosuppressed OF1 mouse assessed as prolonged survival of mouse at 40 mg/kg, po BID administered 24 hrs postinfection for 10 days measured after 20 days; format: functional, organism-based; set-up: dose 40 mg/kg
Scedosporium boydii [35] = assay: Antifungal activity against Scedosporium boydii FMR 6694 infected in immunosuppressed OF1 mouse assessed as prolonged survival of mouse at 40 mg/kg, po BID administered 24 hrs postinfection for 10 days measured after 20 days; format: functional, organism-based; set-up: dose 40 mg/kg
Scedosporium boydii [36] = assay: Antifungal activity against Scedosporium boydii FMR 6694 infected in immunosuppressed OF1 mouse assessed as reduction in kidney fungal burden at 20 mg/kg, po BID administered 24 hrs postinfection for 10 days measured after 20 days; format: functional, organism-based; set-up: dose 20 mg/kg

For C[C@@H](c1ncncc1F)[C@](O)(Cn1cncn1)c1ccc(F)cc1F [VORICONAZOLE], the Activity (Scedosporium boydii [1]) was “Active”, the Activity (Scedosporium apiospermum [2]) was “Active” and the Activity (Scedosporium apiospermum [3]) was “Active”. For the same molecule, the Activity (Scedosporium apiospermum [4]) was “Active”, the MIC (Scedosporium boydii [5]) was 1 µg/mL (≈ 2.86 µM) and the MIC (Scedosporium boydii [6]) was 0.5 µg/mL (≈ 1.43 µM). The Activity (Scedosporium aurantiacum [7]) was “Active”, the Activity (Scedosporium boydii [8]) was “Active” and the Activity (Scedosporium aurantiacum [9]) was “Active”. For the same molecule, the Activity (Scedosporium boydii [10]) was “Active”, the Activity (Scedosporium apiospermum [11]) was “Active” and the Activity (Scedosporium apiospermum [12]) was “Active”. For the same molecule, the Activity (Scedosporium aurantiacum [13]) was “Active”, the Activity (Scedosporium aurantiacum [14]) was “Active” and the Activity [15] was “Active”. For the same molecule, the MIC (Scedosporium apiospermum [16]) was 0.25 µg/mL (≈ 0.716 µM), the Activity [17] was “Active” and the Activity (Scedosporium aurantiacum [18]) was “Active”. The Activity (Scedosporium boydii [19]) was “Active”, the Activity (Scedosporium apiospermum [20]) was “Active” and the MIC [21] was 1 µg/mL (≈ 2.86 µM). For the same molecule, the Activity (Scedosporium apiospermum [22]) was “Active”, the Activity (Scedosporium boydii [23]) was “inactive” and the Activity (Scedosporium apiospermum [24]) was “Active”. The Activity (Scedosporium apiospermum [25]) was “Active”, the Activity (Scedosporium aurantiacum [26]) was “Active” and the Activity [27] was “Active”. The MIC [28] was 32 µg/mL (≈ 91.6 µM), the Activity (Scedosporium boydii [29]) was “inactive” and the Activity (Scedosporium boydii [30]) was “Active”. For the same molecule, the Activity (Scedosporium apiospermum [31]) was “Active”, the MIC (Scedosporium apiospermum [32]) was 0.5 µg/mL (≈ 1.43 µM) and the Activity (Scedosporium boydii [33]) was “Active”. The Activity [34] was “Active”, the Activity (Scedosporium boydii [35]) was “Active” and the Activity (Scedosporium boydii [36]) was “inactive”.
